These results are taken from ChEMBL document CHEMBL1938286, “A concise synthesis of viscolin, and its anti-inflammatory effects through the suppression of iNOS, COX-2, ERK phosphorylation and proinflammatory cytokines expressions” (Eur J Med Chem, 2012).

The test system of assay [1] is Mus musculus. Description: Antiinflammatory activity in carrageenan-stimulated ICR mouse assessed as decrease in neutrophil number at 8 mg/kg, ip measured after 5 hrs. The class given is functional, organism-based. More on the design: dose 8 mg/kg. The procedure, abridged: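 Male ICR mice were dosed 30 min before intraplantar carrageenan, and paw biopsies were taken 5 h later. Tissue was fixed in Dietric solution for 1 week at room temperature, dehydrated in graded ethanol and paraffin-embedded. 7-thickness sections were stained with hematoxylin–eosin or Van Gieson and examined by light microscopy.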

Assay [2] deals with Mus musculus. Description: Antiinflammatory activity in carrageenan-stimulated ICR mouse assessed as reduction in COX2 immunoreactive cells at 8 mg/kg, ip measured after 5 hrs. The class given is functional, organism-based. More on the design: dose 8 mg/kg.
For assay [3], the system named is Mus musculus. Kind of assay: Antiinflammatory activity in ICR mouse assessed as decrease in carrageenan-induced serum NO level at 10 mg/kg, ip measured after 5 hrs. The class given is functional, organism-based. The arrangement: dose 10 mg/kg. The procedure, abridged: (§1)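 Male ICR mice (18–25 g, n = 6 per group). Carrageenan was injected intraplantar into the paw, with drug given 30 min beforehand. Serum was collected at the 5th hr. Nitrite was measured colorimetrically by Griess reaction, and TNF-α by commercial ELISA. Data are mean ± SEM.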

Assay [4] deals with Mus musculus. Kind of assay: Antioxidant activity in carrageenan-stimulated ICR mouse assessed as increase in GPx activity at 10 mg/kg, ip measured after 5 hrs. Conditions: route intraperitoneal. The class given is functional. The procedure, abridged:
(§2)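 Male ICR mice (n = 6 per group) received the drug 30 min before intraplantar carrageenan, and paw tissue was taken at the 5th hr. Total SOD was measured by inhibition of cytochrome c reduction, CAT by Aebi's method, and cytosolic GPx by Paglia–Valentine. Activities are in U/mg protein, given as mean ± SEM.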

Assay [5] relates to Mus musculus. Kind of assay: Antiinflammatory activity in carrageenan-stimulated ICR mouse assessed as reduction in iNOS immunoreactive cells at 8 mg/kg, ip measured after 5 hrs. The class given is functional, organism-based. The arrangement: dose 8 mg/kg.
Assay [6] has as its system Mus musculus. Kind of assay: Down regulation of COX-2 protein expression in carrageenan-stimulated ICR mouse at 10 mg/kg, ip measured after 5 hrs by Western blot analysis. The class given is functional. The following applies: route intraperitoneal. The procedure, abridged: (§3)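 Male ICR mice (18–25 g, n = 6 per group) received intraplantar carrageenan. Paw tissue was taken 5 h after carrageenan. Lysates were made in RIPA buffer and 30 µg protein run on SDS-PAGE/PVDF immunoblot with ECL detection. Band intensities were quantified relative to the carrageenan-alone group across three independent experiments.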

In assay [7] the test system is Mus musculus. Kind of assay: Antioxidant activity in carrageenan-stimulated ICR mouse assessed as increase in CAT activity at 10 mg/kg, ip measured after 5 hrs. The class given is functional. The following applies: route intraperitoneal. The procedure, abridged:
as §2

The subject of assay [8] is Mus musculus. Description: Antiinflammatory activity in ICR mouse assessed as decrease in carrageenan-induced serum TNFalpha level at 10 mg/kg, ip measured after 5 hrs. The class given is functional, organism-based. The arrangement: dose 10 mg/kg. The procedure, abridged: as §1
For assay [9], the system named is Mus musculus. Description: Antioxidant activity in carrageenan-stimulated ICR mouse assessed as increase in SOD activity at 10 mg/kg, ip measured after 5 hrs. The class given is functional. The following applies: route intraperitoneal. The procedure, abridged: as §2
Assay [10] has as its system Mus musculus. Description: Down regulation of iNOS protein expression in carrageenan-stimulated ICR mouse at 10 mg/kg, ip measured after 5 hrs by Western blot analysis. The class given is functional. Conditions: route intraperitoneal. The procedure, abridged:
as §3
Background: A western blot detects proteins with antibodies after separation by electrophoresis.

Assay [11] relates to Mus musculus. Kind of assay: Antiinflammatory activity in ICR mouse assessed as inhibition of carrageenan-induced hind paw edema at 10 mg/kg, ip. The class given is functional, organism-based. The arrangement: dose 10 mg/kg. For orientation: In the carrageenan paw model, swelling and tenderness develop within hours.
Assay [12] has as its system Mus musculus. Description: Antiinflammatory activity in ICR mouse assessed as decrease in carrageenan-induced MDA level at 10 mg/kg, ip measured after 5 hrs. The class given is functional, organism-based. The arrangement: dose 10 mg/kg. The method in brief:
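Male ICR mice (n = 6 per group) were dosed 30 min before intraplantar carrageenan. MDA in the edematous paw tissue was determined at the 5th hr after carrageenan.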

In assay [13] the test system is Mus musculus. Kind of assay: Antiinflammatory activity in ICR mouse assessed as inhibition of carrageenan-induced hind paw edema at 10 mg/kg, ip measured after 4 hrs. The class given is functional, organism-based. The arrangement: dose 10 mg/kg.

Activity calls are given as the source filed them. The rule behind the calls is not given here.

As for `COc1ccc2c(c1)c(CC(=O)O)c(C)n2C(=O)c1ccc(Cl)cc1` [INDOMETHACIN], the outcome in assay [1], in assay [2], in assay [3], in [5], in assay [8] and in [11] was Active. Also, the outcome in [12] and in [13] was Active. Further, the Activity in assay [4] is reported as 10.45 U/mg; in assay [6], 73.1%; in assay [7], 4.65 U/mg; in assay [9], 3.85 U/mg; in [10], 69.1%.
